Test results published in ChEMBL document CHEMBL1140207, “A small molecule inhibitor, 1,2,4,5-benzenetetraamine tetrahydrochloride, targeting the y397 site of focal adhesion kinase decreases tumor growth” (J Med Chem, 2008).
Calls of active or inactive are those of the source. The calls are words filed in the database; no cut-off is given here.

How the values were obtained:
C8161 = test: Cytotoxicity against human C8161 cells assessed as decrease in cell viability at 100 uM after 24 hrs by MTT assay; format: functional, cell-based
How it was run: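 Cells from breast cancer and melanoma lines were exposed to compound for 24 h and viability was read by MTT assay. A reference FAK inhibitor served as the control.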

[1] = molecular target: Insulin-like growth factor 1 receptor (Homo sapiens) (UniProt P08069); test: Inhibition of recombinant IGF1R at 1 uM
How it was run: (§1)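 Commercial kinase profiling panel: recombinant enzymes (including FAK kinase domain 411-686 a.a.) tested with 1 μM compound, 10 μM ATP and kinase substrates; % inhibition versus untreated; mean ± SE of two independent experiments.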

[2] = molecular target: PI3-kinase p110-delta/p85-alpha (Homo sapiens) (UniProt P27986+O00329); test: Inhibition of recombinant PI3 kinase p110delta/p85-alpha subunit at 1 uM; how it was run: as §1
BT-474 [3] = test: Induction of necrosis in non-apoptotic human BT474 cells after 24 hrs by propidium iodide staining based Zeiss fluorescent microscope; format: functional, cell-based
How it was run: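 BT474 cells treated at 10 and 100 μM, collected, stained 10 min with propidium iodide (10 μg/ml) for dead necrotic cells plus Hoechst (10 μg/ml) for nuclei; examined by fluorescence microscopy.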

[4] = molecular target: Focal adhesion kinase 1 (Homo sapiens) (UniProt Q05397); test: Inhibition of FAK-Y397 phosphorylation in human BT474 cells at 100 uM by Western blotting; format: cell-based; conditions: BT-474, TDE = time-dependent effect
How it was run: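 BT474 cells given 100 μM for 1–24 h; Y397-FAK and total FAK normalized to β-actin by densitometry, expressed relative to untreated; three independent experiments, mean ± SE.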

BT-474 [5] = test: Inhibition of human BT474 cells adhesion on collagen coated plates after 3 hrs by crystal violet staining
BT-474 [6] = test: Induction of apoptosis in human BT474 cells assessed as presence of apoptotic nuclei at 100 uM after 24 hrs by […] staining; format: functional, cell-based
How it was run: (§2)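 BT474 cells treated 24 h at various doses; apoptotic nuclei scored by Hoechst staining; means ± SD of four independent experiments versus untreated cells.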

[7] = molecular target: Protein-tyrosine kinase 2-beta (Homo sapiens) (UniProt Q14289); test: Inhibition of recombinant full length Pyk2 autophosphorylation expressed in baculovirus by SDS-PAGE
How it was run: (§3)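 In vitro autophosphorylation: 0.1 μg purified recombinant FAK or Pyk-2 with γ-32P-ATP and varying inhibitor doses, 10 min at room temperature; three independent experiments.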

[8] = molecular target: Proto-oncogene tyrosine-protein kinase Src (Homo sapiens) (UniProt P12931); test: Inhibition of c-Src phosphorylation in human BT474 cells at 100 uM after 24 hrs by Western blotting; format: cell-based; conditions: BT-474
Paxillin (Homo sapiens) [9] = molecular target: Paxillin (Homo sapiens) (UniProt P49023); test: Inhibition of paxillin-Y118 phosphorylation in human BT474 cells at 100 uM after 24 hrs by Western blotting; format: cell-based; conditions: BT-474
How it was run: (§4)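 BT474 cells treated 100 μM for 24 h; Western blot with Y397-FAK and Y118-paxillin antibodies, total FAK, paxillin and β-actin as expression/loading references.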

[10] = molecular target: Focal adhesion kinase 1 (Homo sapiens) (UniProt Q05397); test: Inhibition of total FAK autophosphorylation in human BT474 cells at 100 uM after 24 hrs by Western blotting; format: cell-based; conditions: BT-474
How it was run: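 BT474 lysates immunoprecipitated with FAK antibody, blotted with phosphotyrosine antibody, then stripped and reprobed for FAK.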

BT-474 [11] = test: Effect on human BT474 cell survival assessed as cell detachment at 100 uM after 24 hrs by hemocytometer; format: functional
How it was run: (§5)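 BT474 cells treated at a range of doses; detached cells counted on a hemacytometer; means ± standard errors of three independent experiments, versus untreated cells.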

[12] = molecular target: Vascular endothelial growth factor receptor 3 (Homo sapiens) (UniProt P35916); test: Inhibition of VEGFR3 phosphorylation in human BT474 cells at 100 uM after 24 hrs by Western blotting; format: cell-based; conditions: BT-474
BT-474 [13] = test: Effect on human BT474 cell survival assessed as cell detachment at 50 uM after 24 hrs by hemocytometer; format: functional; how it was run: as §5
T47D = test: Cytotoxicity against human T47D cells assessed as decrease in cell viability at 100 uM after 24 hrs by MTT assay; format: functional, cell-based
How it was run: (§6)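 Cells given each compound at 100 μM for 24 h, then MTT viability assay; known FAK inhibitor 1a used as reference control.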

[14] = molecular target: Vascular endothelial growth factor receptor 3 (Homo sapiens) (UniProt P35916); test: Inhibition of recombinant Flt4 at 1 uM; how it was run: as §1
[15] = Effect on human MCF10A cell survival assessed as cell detachment at 100 uM after 24 hrs by hemocytometer; format: ADME, cell-based; conditions: mcf-10a
How it was run: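 Normal breast MCF10A cells were treated with a range of compound doses. Detached cells were counted on a hemacytometer, and values are means ± standard errors of three independent experiments.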

[16] = molecular target: Hepatocyte growth factor receptor (Homo sapiens) (UniProt P08581); test: Inhibition of recombinant Met at 1 uM; how it was run: as §1
[17] = molecular target: Focal adhesion kinase 1 (Homo sapiens) (UniProt Q05397); test: Inhibition of FAK-Y397 phosphorylation in human BT474 cells after 24 hrs by Western blotting; format: cell-based; conditions: BT-474
How it was run: (§7)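 BT474 cells treated at different doses; Western blot for Y397-FAK then total FAK, plus Y402-Pyk-2; β-actin for loading.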

[18] = molecular target: Protein-tyrosine kinase 2-beta (Homo sapiens) (UniProt Q14289); test: Inhibition of recombinant Pyk2 at 1 uM; how it was run: as §1
[19] = molecular target: Proto-oncogene tyrosine-protein kinase Src (Homo sapiens) (UniProt P12931); test: Inhibition of recombinant c-Src at 1 uM; how it was run: as §1
[20] = molecular target: Focal adhesion kinase 1 (Homo sapiens) (UniProt Q05397); test: Inhibition of FAK-Y397 phosphorylation in human BT474 cells at 100 uM after 24 hrs by Western blotting; format: cell-based; conditions: BT-474; how it was run: as §4
BT-474 [21] = test: Inhibition of tumor growth in human BT474 cells xenografted in mouse assessed as reduction in tumor weight at 30 mg/kg administered daily for 5 days per week measured after 23 days; format: functional, organism-based; parameters: dose 30 mg/kg
How it was run: (§8)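 BT474 cells injected subcutaneously into mice (5 per group); dosing at 30 mg/kg daily, 5 days per week, starting the day after injection; untreated mice as controls.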

BT-474 [22] = test: Effect on human BT474 cell survival assessed as cell detachment after 24 hrs by hemocytometer; format: functional, cell-based; how it was run: as §5
[23] = molecular target: Focal adhesion kinase 1 (Homo sapiens) (UniProt Q05397); test: Inhibition of recombinant FAK domain (411 to 686 amino acids) without N terminal domain containing Y397 site at 1 uM; how it was run: as §1
[24] = molecular target: RAF proto-oncogene serine/threonine-protein kinase (Homo sapiens) (UniProt P04049); test: Inhibition of recombinant c-RAF at 1 uM; how it was run: as §1
BT-474 [25] = test: Inhibition of human BT474 cells adhesion on collagen coated plates at 100 uM after 3 hrs by crystal violet staining
BT-474 [26] = test: Cytotoxicity against human BT474 cells assessed as decrease in cell viability at 100 uM after 24 hrs by MTT assay; format: functional, cell-based; how it was run: as §6
[27] = molecular target: Epidermal growth factor receptor (Homo sapiens) (UniProt P00533); test: Inhibition of recombinant EGFR at 1 uM; how it was run: as §1
HT-29 = test: Cytotoxicity against human HT-29 cells assessed as decrease in cell viability at 100 uM after 24 hrs by MTT assay; format: functional, cell-based
BT-474 [28] = test: Induction of apoptosis in human BT474 cells assessed as cleavage of 89 kDa PARP at 1 uM after 24 hrs by Western blotting; format: functional, cell-based
How it was run: (§9)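 BT474 cells treated at various doses; lysates immunoblotted with PARP antibody, scoring cleaved 89 kDa fragment.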

A549 = test: Cytotoxicity against human A549 cells assessed as decrease in cell viability at 100 uM after 24 hrs by MTT assay; format: functional, cell-based
[29] = molecular target: Focal adhesion kinase 1 (Homo sapiens) (UniProt Q05397); test: Inhibition of recombinant full length FAK autophosphorylation expressed in baculovirus by SDS-PAGE; how it was run: as §3
BT-474 [30] = test: Effect on human BT474 cell survival assessed as cell detachment at 100 to 200 uM after 24 hrs by hemocytometer; format: functional; how it was run: as §5
BT-474 [31] = test: Cytotoxicity against human BT474 cells assessed as decrease in cell viability after 24 hrs by MTT assay; format: functional, cell-based
How it was run: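 BT474 breast cancer cells exposed to a range of doses for 24 h; viability by MTT; mean of triplicate determinations ± SD versus untreated cells.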

MCF7 = test: Cytotoxicity against human MCF7 cells assessed as decrease in cell viability at 100 uM after 24 hrs by MTT assay; format: functional, cell-based; how it was run: as §6
[32] = molecular target: Focal adhesion kinase 1 (Homo sapiens) (UniProt Q05397); test: Inhibition of recombinant full length FAK-mediated GST-paxillin […] expressed in baculovirus by SDS-PAGE
How it was run: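 Purified recombinant FAK (0.1 μg) with GST-paxillin substrate, γ-32P-ATP and varying inhibitor doses, 10 min at room temperature.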

BT-474 [33] = test: Induction of apoptosis in human BT474 cells assessed as cleavage of 89 kDa PARP at 100 uM after 24 hrs by Western blotting; format: functional, cell-based; how it was run: as §9
Mus musculus [34] = test: Inhibition of tumor growth in human BT474 cells xenografted in mouse assessed as animal weight loss at 30 mg/kg administered daily for 5 days per week measured after 23 days; format: organism-based, BT-474; parameters: dose 30 mg/kg; conditions: in vivo, 552 h
How it was run: (§10)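 BT474 breast cancer cells were injected subcutaneously into 5 mice. Dosing at 30 mg/kg started the day after injection and was given daily, 5 days per week. Five untreated mice served as controls.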

BT-474 [35] = test: Induction of apoptosis in human BT474 cells assessed as cleavage of 89 kDa PARP after 24 hrs by Western blotting
BT-474 [36] = test: Effect on human BT474 cell survival assessed as cell detachment at 10 uM after 24 hrs by hemocytometer; format: functional; how it was run: as §5
BT-474 [37] = test: Inhibition of tumor growth in human BT474 cells xenografted in mouse assessed as tumor volume at 30 mg/kg administered daily for 5 days per week measured after 23 days; format: functional, organism-based; parameters: dose 30 mg/kg; how it was run: as §8
Paxillin (Homo sapiens) [38] = molecular target: Paxillin (Homo sapiens) (UniProt P49023); test: Inhibition of paxillin phosphorylation in human BT474 cells at 100 uM after 24 hrs by Western blotting; format: cell-based; conditions: BT-474
[39] = molecular target: Platelet-derived growth factor receptor alpha (Homo sapiens) (UniProt P16234); test: Inhibition of recombinant PDGFRa at 1 uM; how it was run: as §1
[40] = molecular target: Protein-tyrosine kinase 2-beta (Homo sapiens) (UniProt Q14289); test: Inhibition of Pyk2-Y402 phosphorylation in human BT474 cells at 100 uM after 24 hrs by Western blotting; format: cell-based; conditions: BT-474; how it was run: as §7
BT-474 [41] = test: Induction of apoptosis in human BT474 cells at 50 to 100 uM after 24 hrs by […] staining; format: functional; how it was run: as §2
Mus musculus [42] = test: Inhibition of tumor growth in human BT474 cells xenografted in mouse assessed as animal death at 30 mg/kg administered daily for 5 days per week measured after 23 days; format: organism-based, BT-474; parameters: dose 30 mg/kg; conditions: in vivo, 552 h; how it was run: as §10

Chain of Protein-tyrosine kinase 2-beta (Homo sapiens) (Q14289 whole entry, looked up): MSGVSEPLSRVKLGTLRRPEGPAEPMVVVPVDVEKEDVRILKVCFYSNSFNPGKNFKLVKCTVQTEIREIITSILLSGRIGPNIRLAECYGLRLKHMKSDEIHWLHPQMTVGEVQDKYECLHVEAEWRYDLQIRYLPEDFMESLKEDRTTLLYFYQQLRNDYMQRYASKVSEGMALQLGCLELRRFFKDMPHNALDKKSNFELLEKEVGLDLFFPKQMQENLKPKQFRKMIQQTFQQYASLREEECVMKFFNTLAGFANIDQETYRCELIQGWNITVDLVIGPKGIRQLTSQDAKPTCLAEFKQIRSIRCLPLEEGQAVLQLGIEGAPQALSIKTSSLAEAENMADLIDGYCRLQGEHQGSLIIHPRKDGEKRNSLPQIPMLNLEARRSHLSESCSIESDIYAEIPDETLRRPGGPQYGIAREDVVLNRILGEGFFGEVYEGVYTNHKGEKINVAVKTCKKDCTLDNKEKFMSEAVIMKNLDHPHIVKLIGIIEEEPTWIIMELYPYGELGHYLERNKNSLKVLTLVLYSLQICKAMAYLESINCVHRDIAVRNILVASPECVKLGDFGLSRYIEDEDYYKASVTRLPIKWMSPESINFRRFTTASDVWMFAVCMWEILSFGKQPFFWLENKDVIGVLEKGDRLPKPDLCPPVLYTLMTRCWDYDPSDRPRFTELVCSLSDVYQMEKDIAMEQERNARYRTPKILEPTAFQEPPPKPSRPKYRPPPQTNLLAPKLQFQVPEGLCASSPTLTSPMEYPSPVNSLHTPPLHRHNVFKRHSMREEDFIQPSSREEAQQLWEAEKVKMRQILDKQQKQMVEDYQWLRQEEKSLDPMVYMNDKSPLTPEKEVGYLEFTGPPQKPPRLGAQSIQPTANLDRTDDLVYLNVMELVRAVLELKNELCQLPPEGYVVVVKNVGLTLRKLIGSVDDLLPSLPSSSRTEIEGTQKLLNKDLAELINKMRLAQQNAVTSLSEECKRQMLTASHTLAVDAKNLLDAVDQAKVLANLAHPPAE
Chain of Focal adhesion kinase 1 (Homo sapiens) (Q05397 2-1052 limits assumed): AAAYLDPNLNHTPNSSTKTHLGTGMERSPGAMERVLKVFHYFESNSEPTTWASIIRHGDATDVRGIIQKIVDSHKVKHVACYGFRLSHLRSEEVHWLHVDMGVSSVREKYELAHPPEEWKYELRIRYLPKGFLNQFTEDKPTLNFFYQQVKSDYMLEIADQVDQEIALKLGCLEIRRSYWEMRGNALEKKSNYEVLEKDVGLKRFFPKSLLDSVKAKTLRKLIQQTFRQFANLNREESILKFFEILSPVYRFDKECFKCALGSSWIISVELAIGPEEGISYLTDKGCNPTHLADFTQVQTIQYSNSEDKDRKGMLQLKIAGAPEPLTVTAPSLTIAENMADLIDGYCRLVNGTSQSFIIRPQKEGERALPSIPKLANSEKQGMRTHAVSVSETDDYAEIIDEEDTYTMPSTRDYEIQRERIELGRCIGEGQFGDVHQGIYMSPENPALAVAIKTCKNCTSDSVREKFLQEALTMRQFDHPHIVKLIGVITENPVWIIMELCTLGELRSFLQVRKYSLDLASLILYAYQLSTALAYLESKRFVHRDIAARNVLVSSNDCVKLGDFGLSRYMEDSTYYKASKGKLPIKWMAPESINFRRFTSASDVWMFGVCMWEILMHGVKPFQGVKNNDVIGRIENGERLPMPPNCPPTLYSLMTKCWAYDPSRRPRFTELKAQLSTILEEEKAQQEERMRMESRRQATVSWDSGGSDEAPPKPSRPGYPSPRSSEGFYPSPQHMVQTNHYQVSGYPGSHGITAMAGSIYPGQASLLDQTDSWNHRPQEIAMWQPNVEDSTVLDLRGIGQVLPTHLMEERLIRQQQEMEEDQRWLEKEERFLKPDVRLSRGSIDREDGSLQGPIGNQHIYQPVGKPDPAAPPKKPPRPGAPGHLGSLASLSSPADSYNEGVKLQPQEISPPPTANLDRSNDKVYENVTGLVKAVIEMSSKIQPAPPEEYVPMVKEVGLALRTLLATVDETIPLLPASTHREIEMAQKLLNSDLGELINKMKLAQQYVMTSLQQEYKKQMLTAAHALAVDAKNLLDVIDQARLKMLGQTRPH
Chain of Proto-oncogene tyrosine-protein kinase Src (Homo sapiens) (P12931 2-536 limits assumed): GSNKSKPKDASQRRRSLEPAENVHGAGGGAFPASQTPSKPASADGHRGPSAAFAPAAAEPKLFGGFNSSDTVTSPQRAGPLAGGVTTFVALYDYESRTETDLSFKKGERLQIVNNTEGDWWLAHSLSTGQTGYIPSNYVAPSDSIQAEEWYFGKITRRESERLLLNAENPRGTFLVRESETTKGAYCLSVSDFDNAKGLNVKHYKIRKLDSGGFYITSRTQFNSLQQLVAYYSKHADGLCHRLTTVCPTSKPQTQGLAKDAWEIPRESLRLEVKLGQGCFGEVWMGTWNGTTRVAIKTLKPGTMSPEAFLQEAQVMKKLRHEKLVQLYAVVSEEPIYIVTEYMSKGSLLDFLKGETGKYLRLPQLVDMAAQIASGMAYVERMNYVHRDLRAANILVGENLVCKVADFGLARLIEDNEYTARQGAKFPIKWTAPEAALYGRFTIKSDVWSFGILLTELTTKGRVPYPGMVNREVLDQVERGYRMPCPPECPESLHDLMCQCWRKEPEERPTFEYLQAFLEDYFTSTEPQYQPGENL
Chain of Vascular endothelial growth factor receptor 3 (Homo sapiens) (P35916 whole entry): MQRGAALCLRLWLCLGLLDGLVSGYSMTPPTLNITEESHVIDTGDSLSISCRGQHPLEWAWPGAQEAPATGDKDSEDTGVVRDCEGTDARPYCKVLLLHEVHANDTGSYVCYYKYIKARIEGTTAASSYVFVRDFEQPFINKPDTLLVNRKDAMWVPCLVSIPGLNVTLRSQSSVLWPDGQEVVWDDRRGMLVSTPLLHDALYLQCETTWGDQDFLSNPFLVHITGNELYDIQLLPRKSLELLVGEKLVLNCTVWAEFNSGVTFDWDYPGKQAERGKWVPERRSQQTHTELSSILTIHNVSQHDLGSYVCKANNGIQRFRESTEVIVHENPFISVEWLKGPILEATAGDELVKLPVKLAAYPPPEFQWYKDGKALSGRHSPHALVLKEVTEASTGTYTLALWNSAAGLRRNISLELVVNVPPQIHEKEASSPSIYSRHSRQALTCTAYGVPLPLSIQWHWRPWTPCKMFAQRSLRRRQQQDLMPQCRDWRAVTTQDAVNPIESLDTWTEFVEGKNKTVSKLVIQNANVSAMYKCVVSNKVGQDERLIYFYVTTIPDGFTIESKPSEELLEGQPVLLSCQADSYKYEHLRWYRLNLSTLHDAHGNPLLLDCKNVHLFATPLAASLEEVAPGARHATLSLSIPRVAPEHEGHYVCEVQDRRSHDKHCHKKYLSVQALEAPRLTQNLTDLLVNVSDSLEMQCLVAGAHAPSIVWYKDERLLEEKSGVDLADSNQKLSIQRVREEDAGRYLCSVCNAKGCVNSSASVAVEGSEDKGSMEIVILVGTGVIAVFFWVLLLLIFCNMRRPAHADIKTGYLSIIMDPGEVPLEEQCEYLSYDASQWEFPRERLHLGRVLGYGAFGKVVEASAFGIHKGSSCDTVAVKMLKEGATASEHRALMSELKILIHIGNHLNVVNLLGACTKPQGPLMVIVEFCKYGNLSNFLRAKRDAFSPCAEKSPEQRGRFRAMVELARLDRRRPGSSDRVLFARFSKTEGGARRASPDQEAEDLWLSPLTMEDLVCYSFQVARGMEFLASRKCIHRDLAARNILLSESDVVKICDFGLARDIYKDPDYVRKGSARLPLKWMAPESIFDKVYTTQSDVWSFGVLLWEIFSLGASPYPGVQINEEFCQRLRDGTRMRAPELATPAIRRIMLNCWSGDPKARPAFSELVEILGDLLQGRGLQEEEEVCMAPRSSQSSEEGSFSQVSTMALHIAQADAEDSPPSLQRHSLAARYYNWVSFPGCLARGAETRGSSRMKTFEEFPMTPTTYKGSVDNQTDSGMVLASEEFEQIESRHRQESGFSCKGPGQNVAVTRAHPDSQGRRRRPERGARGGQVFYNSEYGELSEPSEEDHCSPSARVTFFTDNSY
Chain of Paxillin (Homo sapiens) (P49023 whole entry): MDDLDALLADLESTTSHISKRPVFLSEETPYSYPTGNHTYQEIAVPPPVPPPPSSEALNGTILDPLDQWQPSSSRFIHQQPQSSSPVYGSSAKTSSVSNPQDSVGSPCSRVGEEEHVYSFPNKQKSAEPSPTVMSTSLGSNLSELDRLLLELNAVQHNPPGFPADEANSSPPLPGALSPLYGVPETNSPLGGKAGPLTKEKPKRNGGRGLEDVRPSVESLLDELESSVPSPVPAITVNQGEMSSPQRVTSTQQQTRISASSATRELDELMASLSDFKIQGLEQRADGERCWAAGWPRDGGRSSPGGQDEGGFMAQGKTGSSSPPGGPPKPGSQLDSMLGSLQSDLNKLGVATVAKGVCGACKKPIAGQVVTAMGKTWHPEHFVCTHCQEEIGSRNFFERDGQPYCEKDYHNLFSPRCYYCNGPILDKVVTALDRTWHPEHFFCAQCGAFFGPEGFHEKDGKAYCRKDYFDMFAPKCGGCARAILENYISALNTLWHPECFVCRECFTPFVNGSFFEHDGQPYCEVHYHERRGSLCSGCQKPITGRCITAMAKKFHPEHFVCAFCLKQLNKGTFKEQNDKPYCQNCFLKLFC

O=S1(=O)N2CN3CCN(C2)CN1C3
Activity (C8161): Active

Cl.Nc1cc(N)c(N)cc1N
Activity [1]: inactive | Activity [2]: inactive | Activity (BT-474 [3]): Dose-dependent effect | Activity [4]: tde | Activity (BT-474 [5]): Dose-dependent effect | Activity (BT-474 [6]): inactive | Activity [7]: inactive | Activity [8]: inactive | Activity (Paxillin (Homo sapiens) [9]): Active | Activity [10]: Active | Activity (BT-474 [11]): 64% | Activity [12]: inactive | Activity (BT-474 [13]): 38% | Activity (T47D): Active | Activity [14]: inactive | Activity [15]: 15% | Activity [16]: inactive | Activity [17]: Dose-dependent effect | Activity [18]: inactive | Activity [19]: inactive | Activity [20]: Active | Activity (BT-474 [21]): Active | Activity (BT-474 [22]): Dose-dependent effect | Activity [23]: inactive | Activity [24]: inactive | Activity (BT-474 [25]): Active | Activity (BT-474 [26]): Active | Activity [27]: inactive | Activity (HT-29): Active | Activity (BT-474 [28]): inactive | Activity (A549): Active | Activity [29]: Dose-dependent effect | Activity (BT-474 [30]): 64% | Activity (BT-474 [31]): Dose-dependent effect | Activity (MCF7): Active | Activity (C8161): Active | Activity [32]: Dose-dependent effect | Activity (BT-474 [33]): inactive | Activity (Mus musculus [34]): Non-toxic | Activity (BT-474 [35]): Active | Activity (BT-474 [36]): 8% | Activity (BT-474 [37]): Active | Activity (Paxillin (Homo sapiens) [38]): Active | Activity [39]: inactive | Activity [40]: inactive | Activity (BT-474 [41]): <5% | Activity (Mus musculus [42]): Non-toxic
